Laboratory results taken from ChEMBL document CHEMBL4145666, “In Search of Selectivity in Inhibition of ADAM10” (ACS Med Chem Lett, 2018).
Calls of active or inactive are those of the source. The rule behind the calls is not given here.

Tests used:
[1] = Elimination half life in CD-1 mouse plasma at 25 mg/kg, sc by UPLC analysis; assay type: ADME, organism-based; conditions: read-out: beta t1/2
Procedure, shortened: (§1)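 Male CD-1 mice, 6–7 weeks old, about 30 g, fed and watered ad libitum. Single dose of 10 mg/kg ip or 25 mg/kg sc, given as 100 μL formulation; n = 3 per time point per route. At set times, blood was taken by cardiac puncture with heparinized syringes and spun to plasma. Brains were harvested after transcardiac saline perfusion, weighed and flash-frozen. Brain levels are in pmol/mg tissue.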

[2] = biological target: Macrophage metalloelastase (Homo sapiens, UniProt P39900); assay: Inhibition of recombinant human MMP12 catalytic domain using Mca-PLGL-DpaAR-NH2 as substrate by fluorescence spectrophotometric method
Sequence of Macrophage metalloelastase (P39900 whole entry, the tested form may be a part): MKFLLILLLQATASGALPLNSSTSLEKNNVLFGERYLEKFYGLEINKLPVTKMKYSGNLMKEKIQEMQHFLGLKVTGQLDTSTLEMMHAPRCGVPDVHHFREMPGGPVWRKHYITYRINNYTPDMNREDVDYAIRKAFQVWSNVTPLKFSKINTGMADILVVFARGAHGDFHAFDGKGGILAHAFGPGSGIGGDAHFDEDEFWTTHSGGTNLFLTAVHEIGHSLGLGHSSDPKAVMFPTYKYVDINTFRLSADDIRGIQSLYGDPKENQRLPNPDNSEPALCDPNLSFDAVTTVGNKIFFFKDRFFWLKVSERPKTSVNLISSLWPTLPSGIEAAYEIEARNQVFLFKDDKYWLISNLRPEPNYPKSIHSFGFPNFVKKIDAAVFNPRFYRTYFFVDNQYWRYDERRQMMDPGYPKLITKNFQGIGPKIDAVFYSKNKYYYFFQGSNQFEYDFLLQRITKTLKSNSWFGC
Procedure, shortened: (§2)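 Enzymes and their substrates were obtained as in earlier work, and inhibition was run by a previously reported protocol. Ki values were measured in triplicate.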

[3] = Elimination half life in CD-1 mouse plasma at 10 mg/kg, ip by UPLC analysis; assay type: ADME, organism-based; conditions: read-out: beta t1/2; procedure, shortened: as §1
[4] = biological target: T1, Matrilysin (Homo sapiens) (UniProt P09237); assay: Inhibition of recombinant human MMP7 expressed in Escherichia coli using MOCAc-Pro-Leu-Gly-Leu-A2pr(Dnp)-Ala-Arg-NH2 as substrate at 10 uM by fluorescence spectrophotometric method
T1 sequence (whole entry): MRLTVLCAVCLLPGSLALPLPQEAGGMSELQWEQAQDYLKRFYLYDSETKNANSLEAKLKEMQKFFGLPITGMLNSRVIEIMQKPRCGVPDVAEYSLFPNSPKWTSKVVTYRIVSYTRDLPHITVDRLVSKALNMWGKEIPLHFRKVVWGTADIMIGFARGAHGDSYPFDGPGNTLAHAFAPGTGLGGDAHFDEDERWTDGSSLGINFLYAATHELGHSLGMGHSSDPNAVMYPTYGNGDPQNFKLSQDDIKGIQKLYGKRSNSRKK
Procedure, shortened: (§3)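 Single inhibitor concentration of 10 μM, reported as percent inhibition. Enzymes and substrates as in earlier work, with inhibition run by a previously reported protocol.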

Neutrophil collagenase = Neutrophil collagenase (Homo sapiens, UniProt P22894); assay: Inhibition of recombinant human MMP8 catalytic domain (Phe99 to Gln269 residues) expressed in Escherichia coli using McaKPLGL-Dpa-AR-NH2 as substrate by fluorescence spectrophotometric method; procedure, shortened: as §2
Sequence of Neutrophil collagenase (P22894 whole entry, the tested form may be a part): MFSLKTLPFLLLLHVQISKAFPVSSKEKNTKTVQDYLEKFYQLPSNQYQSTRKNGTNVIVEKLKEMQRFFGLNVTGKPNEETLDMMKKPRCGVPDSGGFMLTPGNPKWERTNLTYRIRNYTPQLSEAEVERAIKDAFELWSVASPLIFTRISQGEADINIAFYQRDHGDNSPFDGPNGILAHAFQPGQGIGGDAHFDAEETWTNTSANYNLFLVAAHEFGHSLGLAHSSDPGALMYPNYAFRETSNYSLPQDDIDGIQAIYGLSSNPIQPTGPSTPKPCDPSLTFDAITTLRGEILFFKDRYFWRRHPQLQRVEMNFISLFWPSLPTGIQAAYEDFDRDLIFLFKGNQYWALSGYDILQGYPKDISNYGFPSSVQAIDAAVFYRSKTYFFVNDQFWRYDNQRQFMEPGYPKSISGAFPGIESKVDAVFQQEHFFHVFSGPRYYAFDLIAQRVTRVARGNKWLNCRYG

[5] = Elimination half life in CD-1 mouse brain at 10 mg/kg, ip by UPLC analysis; assay type: ADME, organism-based; conditions: read-out: beta t1/2; procedure, shortened: as §1
[6] = Primary phase half life in CD-1 mouse plasma at 25 mg/kg, sc by UPLC analysis; assay type: ADME, organism-based; conditions: read-out: alphat1/2; procedure, shortened: as §1
[7] = AUC (0 to infinity) in CD-1 mouse plasma at 10 mg/kg, ip by UPLC analysis; assay type: ADME, organism-based; design: dose 10 mg/kg, route intraperitoneal, time infinity; procedure, shortened: as §1
[8] = AUC (0 to last) in CD-1 mouse brain assessed per mg tissue at 25 mg/kg, sc by UPLC analysis; assay type: ADME, organism-based; conditions: in vivo; procedure, shortened: as §1
[9] = Ratio of AUC (0 to infinity) in brain to plasma in CD-1 mouse at 10 mg/kg, ip by UPLC analysis; assay type: ADME, organism-based; conditions: read-out: Ratio AUC
Procedure, shortened: (§4)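 Male CD-1 mice (6–7 weeks, about 30 g) received one dose: 10 mg/kg ip or 25 mg/kg sc, with n = 3 per time point per route. At set times, plasma came from heparinized cardiac-puncture blood. Brain was taken after transcardiac saline perfusion, weighed and flash-frozen. Brain levels were in pmol/mg tissue, plasma in μM. Value is AUCbrain/AUCplasma.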

[10] = biological target: T2, Interstitial collagenase (Homo sapiens) (UniProt P03956); assay: Inhibition of recombinant human MMP1 catalytic domain (Phe100 to Gln268 residues) expressed in Escherichia coli at 10 uM using McaKPLGL-Dpa-AR-NH2 as substrate by fluorescence spectrophotometric method; procedure, shortened: as §3
T2 sequence (whole entry): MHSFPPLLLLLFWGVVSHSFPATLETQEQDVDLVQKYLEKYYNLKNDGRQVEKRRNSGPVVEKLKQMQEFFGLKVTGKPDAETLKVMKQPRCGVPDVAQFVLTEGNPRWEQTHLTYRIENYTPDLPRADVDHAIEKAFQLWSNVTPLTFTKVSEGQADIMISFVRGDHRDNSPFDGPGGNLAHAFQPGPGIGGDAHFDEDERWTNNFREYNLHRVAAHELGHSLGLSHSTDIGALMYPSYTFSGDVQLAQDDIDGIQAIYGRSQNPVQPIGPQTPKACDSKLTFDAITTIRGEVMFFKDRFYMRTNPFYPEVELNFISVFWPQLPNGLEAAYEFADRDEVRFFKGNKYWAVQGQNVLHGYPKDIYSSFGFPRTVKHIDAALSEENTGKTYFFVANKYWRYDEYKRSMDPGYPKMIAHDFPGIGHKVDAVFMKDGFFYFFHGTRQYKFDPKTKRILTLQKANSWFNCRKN

[11] = Primary phase half life in CD-1 mouse brain at 25 mg/kg, sc by UPLC analysis; assay type: ADME, organism-based; conditions: read-out: alphat1/2; procedure, shortened: as §1
Mus musculus = assay: Time at which brain concentration stays above in-vitro Ki for ADAM10 in CD-1 mouse at 25 mg/kg, sc by UPLC analysis; assay type: ADME, organism-based; conditions: in vivo; procedure, shortened: as §1
[12] = Ratio of AUC (0 to infinity) in brain to plasma in CD-1 mouse at 25 mg/kg, sc by UPLC analysis; assay type: ADME, organism-based; conditions: read-out: Ratio AUC; procedure, shortened: as §4
[13] = Primary phase half life in CD-1 mouse plasma at 10 mg/kg, ip by UPLC analysis; assay type: ADME, organism-based; conditions: read-out: alphat1/2; procedure, shortened: as §1
[14] = biological target: Stromelysin-1 (Homo sapiens) (UniProt P08254); assay: Inhibition of recombinant human MMP3 catalytic domain expressed in Escherichia coli at 10 uM using MOCAc-Arg-Pro-LysPro-Val-Glu-Nva-Trp-Arg-Lys(Dnp)-NH2 as substrate by fluorescence spectrophotometric method relative to control; procedure, shortened: as §3
Sequence of Stromelysin-1 (Homo sapiens) (P08254 100-477 limits assumed): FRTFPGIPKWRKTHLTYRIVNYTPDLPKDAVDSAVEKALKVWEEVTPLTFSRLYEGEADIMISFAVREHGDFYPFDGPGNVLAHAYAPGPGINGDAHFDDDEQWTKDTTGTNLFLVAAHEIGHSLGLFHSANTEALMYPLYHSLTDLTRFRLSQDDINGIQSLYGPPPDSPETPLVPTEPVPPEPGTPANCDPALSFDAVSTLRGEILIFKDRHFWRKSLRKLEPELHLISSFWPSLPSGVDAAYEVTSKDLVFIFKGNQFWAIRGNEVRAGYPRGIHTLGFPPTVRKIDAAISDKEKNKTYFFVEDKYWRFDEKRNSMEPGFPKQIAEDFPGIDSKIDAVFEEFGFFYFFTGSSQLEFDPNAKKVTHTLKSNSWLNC

half-life [1]: 2.63 h
Ki [2]: 0.27 µM
half-life [3]: 5.25 h
inhibition [4]: inactive
Ki (Neutrophil collagenase): 8.7 µM
half-life [5]: 3.4 h
half-life [6]: 0.257 h
AUC(0-inf) [7]: 3.07 µM·h
AUClast [8]: 51.2 pmol·min
Kp [9]: 0.0761
inhibition [10]: inactive
half-life [11]: 0.19 h
Time (Mus musculus): 100 min
Kp [12]: 0.0693
half-life [13]: 0.207 h
inhibition [14]: 2%
Structure (SMILES): O=C(NO)[C@H]1C[C@H](OC(=O)N2CCCC2)CC[C@@H]1C(=O)N1CCC(c2ccccc2)CC1
